Source: ChEMBL document CHEMBL4814013, “Scaffold repurposing of fendiline: Identification of potent KRAS plasma membrane localization inhibitors” (Eur J Med Chem, 2021)
Active and inactive are the calls of the source. The calls are words filed in the database; no cut-off is given here.

Legend:
[1] = Inhibition of ASM in dog MDCK cells co-expressing recombinant full length mGFP-tagged KRAS G12V mutant and mCherry-CAAX assessed as reduction in plasma membrane localization of KRAS mutant incubated for 48 hrs by confocal microscopic analysis; assay type: cell membranes, Canis lupus familiaris
Outline: (§1)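 MDCK cells stably co-expressing mGFP-KRAS G12V or mGFP-LactC2 with mCherry-CAAX (HRAS 179–189 C181S/C184S) grown on coverslips in DMEM/10% FBS. Treated 48 h with 0.1% DMSO or graded drug, fixed in 4% paraformaldehyde, then quantitative confocal imaging. Mislocalization scored as the Manders fraction of mCherry-CAAX co-localizing with the GFP probe. IC50 and Emax from three independent experiments.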

MDCK [2] = test: Inhibition of ASM in dog MDCK cells co-expressing recombinant full length mGFP-tagged KRAS G12V mutant and mCherry-CAAX assessed as reduction in plasma membrane localization of KRAS mutant incubated for 48 hrs by confocal microscopic analysis relative to control; assay type: cell membranes; settings: Canis lupus familiaris; outline: as §1
MDCK [3] = test: Reduction in expression of human GFP-tagged ASM transfected in dog MDCK cells at 5 uM incubated for 48 hrs by western blot analysis; assay type: functional, cell-based; settings: Canis lupus familiaris
Outline: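 SMPD1-GFP-expressing MDCK cells treated 48 h with 5 µM compound, washed in cold PBS and lysed in Tris pH 7.5 buffer with NaF, EGTA, DTT, vanadate, 1% NP40 and protease inhibitors. 20 µg of protein resolved by SDS-PAGE and immunoblotted. Signals detected by enhanced chemiluminescence and quantified by densitometry.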

MDCK [4] = test: Inhibition of ASM in dog MDCK cells co-expressing recombinant full length mGFP-tagged KRAS G12V mutant and mCherry-CAAX assessed as reduction in plasma membrane localization of KRAS mutant at 1 uM incubated for 48 hrs followed by incubation with recombinant ASM in continued presence of compound for 60 mins by confocal microscopic analysis; assay type: cell membranes; settings: Canis lupus familiaris, time 49.0 hrs
Outline: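 MDCK cells stably co-expressing mGFP-KRAS G12V and mCherry-CAAX seeded on glass coverslips and grown 48 h with or without compound. Medium then replaced with fresh medium containing 2 units/mL recombinant ASM, drug continued, for 60 min. Cells mounted in mowiol and imaged by confocal microscopy. Mislocalization scored by Manders coefficient.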

MEF = test: Cytotoxicity against mouse MEF cells expressing BRAF V600E mutant and wild type KRAS assessed as reduction in cell growth incubated for 72 hrs by CyQuant proliferation assay; assay type: functional, cell-based
Outline: (§2)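 Cells seeded in 96-well plates; after 24 h fresh growth medium with 0.1% DMSO vehicle or drug added (highest dose 30 µM for cancer lines), grown 72 h at 37 °C, 5% CO2. Live cell number measured by CyQUANT fluorescence. IC50 from three independent experiments. MEFs were isogenic lines carrying oncogenic BRAF or KRAS.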

BXPC-3 = test: Antiproliferative activity against human BXPC-3 cells expressing wild type KRAS assessed as reduction in cell growth incubated for 72 hrs by CyQuant proliferation assay; assay type: functional, cell-based; settings: BXPC-3, 72 h; outline: as §2
[5] = Antiproliferative activity against human MOH cells expressing KRAS mutant assessed as reduction in cell growth incubated for 72 hrs by CyQuant proliferation assay; assay type: functional, cell-based; outline: as §2
SK-CO-1 = test: Antiproliferative activity against human SK-CO-1 cells expressing mutant KRAS assessed as reduction in cell growth incubated for 72 hrs by CyQuant proliferation assay; assay type: functional, cell-based; settings: SK-CO-1, 72 h; outline: as §2
NCI-H1975 = test: Antiproliferative activity against human NCI-H1975 cells expressing wild type KRAS assessed as reduction in cell growth incubated for 72 hrs by CyQuant proliferation assay; assay type: functional, cell-based; settings: NCI-H1975, 72 h; outline: as §2
NCI-H522 = test: Antiproliferative activity against human NCI-H522 cells expressing wild type KRAS assessed as reduction in cell growth incubated for 72 hrs by CyQuant proliferation assay; assay type: functional, cell-based; settings: NCI-H522, 72 h; outline: as §2
ESS-1 = test: Antiproliferative activity against human ESS-1 cells expressing wild type KRAS assessed as reduction in cell growth upto 30 uM incubated for 72 hrs by CyQuant proliferation assay; assay type: functional, cell-based; settings: dose microM <=30, time 72.0 hrs; outline: as §2
Mus musculus [6] = test: In vivo inhibition of ASM in nu/nu mouse xenografted with human MIA PaCa-2 cells harboring KRAS mutation assessed as increase in SM accumulation in tumor at 12.5 mg/kg, ip administered once daily for 5 days with 2 days break by GFP-lysenin staining based confocal laser microscopy; assay type: functional, organism-based; settings: time 5.0 day
Outline: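 Sections of MiaPaCa-2 xenograft tumors from i.p.-treated nu/nu mice (12.5 mg/kg) stained with GFP-tagged lysenin to detect sphingomyelin.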

Mus musculus [7] = test: In vivo inhibition of KRAS signaling in nu/nu mouse xenografted with human MIA PaCa-2 cells harboring KRAS mutation assessed as decrease in ERK phosphorylation in tumor at 1 to 5 mg/kg, ip administered once daily for 5 days with 2 days break by immunohistochemistry; assay type: functional, organism-based; settings: dose 1-5 mg/kg, time 5.0 day
Outline: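 Paraffin tumor sections of 4–5 µm were deparaffinized and given heat antigen retrieval in 10 mM sodium citrate. Endogenous peroxidase was quenched and sections blocked in 2.5% normal goat serum. Primary antibody (pERK or cleaved caspase 3) applied overnight at 4 °C, biotinylated secondary 1:250 for 45 min at rt, then ABC reagent 30 min and DAB development. Rabbit IgG served as control.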

MDCK [8] = test: Inhibition of ASM in dog MDCK cells co-expressing recombinant full length GFP-tagged LactC2 and mCherry-CAAX assessed as reduction in plasma membrane localization of LactC2 incubated for 48 hrs by confocal microscopic analysis; assay type: cell membranes; settings: Canis lupus familiaris; outline: as §1

Row | Structure (SMILES) | IC50 [1] [µM] | Emax (MDCK [2]) | inhibition (MDCK [3]) | inhibition (MDCK [4]) | IC50 (MEF) [µM] | IC50 (BXPC-3) [µM] | IC50 [5] [µM] | IC50 (SK-CO-1) [µM] | IC50 (NCI-H1975) [µM] | IC50 (NCI-H522) [µM] | Activity (ESS-1) | inhibition (Mus musculus [6]) | inhibition (Mus musculus [7]) | inhibition (MDCK [8])
1 | COc1ccc([C@@H](C)N(CC=C(c2ccccc2)c2ccccc2)CCCN2CCN(C)CC2)cc1 | 0.02 | 0.81 | inactive | inactive | 7.9 | 5.3 | 3.8 | 3.5 | > 30 | 23.5 | inactive | inactive | Active | Active
2 | COc1ccc([C@@H](C)N(CC=C(c2ccccc2)c2ccccc2)CCN2CCCC2)cc1 | 0.3 | 0.85 | Active | inactive | 8.5 | 5.5 | 3.6 | 3 | > 30 | 27.3 | inactive | Active | Active | Active
